Experimental data from ChEMBL document CHEMBL1141110, “Structure-activity relationships of new A,D-ring modified steroids as aromatase inhibitors: design, synthesis, and biological activity evaluation” (J Med Chem, 2005).

T1: Aromatase (Homo sapiens, UniProt P11511)
T1 sequence (P11511 whole entry): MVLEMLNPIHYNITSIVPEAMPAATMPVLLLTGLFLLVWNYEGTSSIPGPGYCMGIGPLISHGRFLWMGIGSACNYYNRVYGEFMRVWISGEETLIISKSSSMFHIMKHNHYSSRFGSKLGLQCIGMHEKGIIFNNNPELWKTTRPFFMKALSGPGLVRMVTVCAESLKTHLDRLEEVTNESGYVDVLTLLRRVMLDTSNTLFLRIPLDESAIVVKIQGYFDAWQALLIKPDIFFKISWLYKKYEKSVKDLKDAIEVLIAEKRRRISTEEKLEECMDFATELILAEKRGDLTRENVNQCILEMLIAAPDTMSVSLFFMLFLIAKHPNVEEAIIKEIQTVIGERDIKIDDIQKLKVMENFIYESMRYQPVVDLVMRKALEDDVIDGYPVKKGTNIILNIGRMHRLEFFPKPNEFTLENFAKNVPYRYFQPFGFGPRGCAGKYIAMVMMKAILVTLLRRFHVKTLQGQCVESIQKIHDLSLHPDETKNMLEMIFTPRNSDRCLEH

B1: Aromatase (Homo sapiens) (protein)
chain: MVLEMLNPIHYNITSIVPEAMPAATMPVLLLTGLFLLVWNYEGTSSIPGPGYCMGIGPLISHGRFLWMGIGSACNYYNRVYGEFMRVWISGEETLIISKSSSMFHIMKHNHYSSRFGSKLGLQCIGMHEKGIIFNNNPELWKTTRPFFMKALSGPGLVRMVTVCAESLKTHLDRLEEVTNESGYVDVLTLLRRVMLDTSNTLFLRIPLDESAIVVKIQGYFDAWQALLIKPDIFFKISWLYKKYEKSVKDLKDAIEVLIAEKRRRISTEEKLEECMDFATELILAEKRGDLTRENVNQCILEMLIAAPDTMSVSLFFMLFLIAKHPNVEEAIIKEIQTVIGERDIKIDDIQKLKVMENFIYESMRYQPVVDLVMRKALEDDVIDGYPVKKGTNIILNIGRMHRLEFFPKPNEFTLENFAKNVPYRYFQPFGFGPRGCAGKYIAMVMMKAILVTLLRRFHVKTLQGQCVESIQKIHDLSLHPDETKNMLEMIFTPRNSDRCLEH

Legend:
Aromatase [1] = molecular target: T1, Aromatase; test: Percent inhibition at 2 uM against aromatase protein from human placental microsomes using [1-beta-3H]-androstenedione
In short: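 Screening used 20 µg microsomal protein from human placenta, 40 nM [1β-3H]androstenedione (1 µCi) and inhibitor at 2 µM in 67 mM K phosphate pH 7.4. Reaction was started with 150 µM NADPH and run 15 min at 37 °C. 3H2O release was measured by scintillation counting after chloroform and charcoal-dextran cleanup. Inhibition is given relative to the no-inhibitor control. Triplicates.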

Aromatase [2] = molecular target: T1, Aromatase; test: Inhibition constant against aromatase protein from human placental microsomes using [1-beta-3H]-androstenedione; Competitive inhibition
In short: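 Microsomes from human placenta. Kinetic runs used 10-30 nM [1β-3H]androstenedione with 150 µM NADPH, a range of inhibitor and substrate concentrations, and 5 min at 37 °C in 67 mM K phosphate pH 7.4. Released 3H2O was separated with chloroform and dextran-coated charcoal, then scintillation counted. Inhibition type was taken from Lineweaver-Burk plots and Ki from Dixon plots. Triplicates.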

Aromatase [3] = molecular target: T1, Aromatase; test: Inhibitory concentration against aromatase protein from human placental microsomes using [1-beta-3H]-androstenedione; Competitive inhibition
In short: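 Human placental microsomes in 67 mM K phosphate pH 7.4 with 200 nM [1β-3H]androstenedione (1 µCi) and graded inhibitor concentrations; inhibitors were dissolved in ethanol. Reaction was started with 150 µM NADPH and run 15 min at 37 °C. 3H2O was extracted with chloroform and dextran-coated charcoal, then scintillation counted. Triplicates.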

Aromatase [4] = molecular target: T1, Aromatase; test: Ratio of Michaelis-Menten constant and inhibition constant for aromatase enzyme; Competitive inhibition
In short: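 Ratio of substrate Km to Ki. Km for androstenedione and Ki come from the same placental-microsome kinetic runs: 10-30 nM [1β-3H]androstenedione, 150 µM NADPH, 5 min at 37 °C, with 3H2O release as the read-out. Ki was taken from Dixon plots.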

[5] = substrate: C[C@]12CCC(=O)C=C1CC[C@@H]1[C@@H]2CC[C@]2(C)C(=O)CC[C@@H]12; test: Michaelis-Menten constant against Aromatase; parameters: species or system Homo sapiens
In short: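 Human placental microsomes (cotyledon homogenate, differential centrifugation, stored -80 °C), 67 mM potassium phosphate pH 7.4. Kinetic runs used 10-30 nM [1β-3H]androstenedione, NADPH 150 µM to start, 5 min at 37 °C. Aromatization read as released 3H2O after chloroform and dextran-charcoal extraction, by scintillation counting. Lineweaver-Burk analysis; points are means of three determinations.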

Row | Molecule | inhibition at 2 µM (Aromatase [1]) | Ki (Aromatase [2]) | IC50 (Aromatase [3]) | Km/Ki (Aromatase [4]) | Km [5]
1 | C[C@]12CCC3C(CC[C@@H]4[C@H]5O[C@H]5CC[C@]34C)C1CCC2=O (stereo partly specified) | 14.6% | – | – | – | –
2 | C[C@]12CC[C@H]3O[C@H]3[C@@H]1CC[C@@H]1[C@@H]2CC[C@]2(C)C(=O)CC[C@@H]12 | 96.4% | 38 nM | 145 nM | 1.51 | –
3 | C[C@]12CC[C@H](O)[C@@H](O)[C@H]1CC[C@@H]1[C@@H]2CC[C@]2(C)C(=O)CC[C@@H]12 | 10.1% | – | – | – | –
4 | C[C@]12CCC3C(CC[C@H]4[C@@H](O)[C@H](O)CC[C@]34C)C1CCC(=O)O2 (stereo partly specified) | 8.1% | – | – | – | –
5 | C[C@]12CCC3C(CC[C@@]4(C=O)OC(=O)CC[C@]34C)C1CCC2=O (stereo partly specified) | 11% | – | – | – | –
6 | C[C@]12CCC(=O)C(O)=C1CC[C@@H]1[C@@H]2CC[C@]2(C)C(=O)CC[C@@H]12 [FORMESTANE] | 99.1% | – | 42 nM | – | –
7 | C[C@]12CC[C@@H](O)[C@H](O)[C@@H]1CC[C@@H]1[C@@H]2CC[C@]2(C)C(=O)CC[C@@H]12 | 34.6% | – | – | – | –
8 | C[C@]12CCC3C(CC[C@H]4C(=O)[C@H](O)CC[C@]34C)C1CCC(=O)O2 (stereo partly specified) | 16.6% | – | – | – | –
9 | C[C@]12CCC3C(CC[C@H]4C(O)(C#N)[C@H](O)CC[C@]34C)C1CCC(=O)O2 (stereo partly specified) | 17.6% | – | – | – | –
10 | C[C@]12CCC3C(CC[C@H]4C=CCC[C@]34C)C1CCC2=O (stereo partly specified) | 95.9% | 50 nM | 225 nM | 1.15 | –
11 | C[C@]12CC[C@@H](O)C(=O)[C@@H]1CC[C@@H]1[C@@H]2CC[C@]2(C)C(=O)CC[C@@H]12 | 83.3% | 147 nM | 670 nM | 0.39 | –
12 | C[C@]12CCC(=O)C(O)=C1CCC1C2CC[C@]2(C)OC(=O)CCC12 (stereo partly specified) | 72.5% | 660 nM | 1850 nM | 0.087 | –
13 | B1 | – | – | – | – | 0.0575 µM
